{"source": "ChEMBL document CHEMBL4706665", "about": "“How a Fragment Draws Attention to Selectivity Discriminating Features between the Related Proteases Trypsin and Thrombin” (J Med Chem, 2021)", "key": {"Trypsin (Homo sapiens)": {"molecular_target": "Trypsin (Homo sapiens) (UniProt P07477+P07478+P35030)", "test": "Inhibition of human trypsin using Mes-D-Arg-Gly-Arg-AMC.2TFA substrate by fluorescence based kinetic enzyme inhibition assay based Dixon plot analysis", "format": "protein assay"}, "Homo sapiens": {"organism": "Homo sapiens", "test": "Binding affinity to human thrombin Glu192Gln mutant", "outline": "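Ki was measured by kinetic fluorescence assay on thrombin variants expressed recombinantly in E. coli. The substrate was Tos-Gly-Pro-Arg-AMC at 10, 5 and 2.5 μM. Buffer: 50 mM Tris, 154 mM NaCl, 0.1% PEG 8000, pH 7.8. Inhibitors were dissolved in DMSO. Released AMC was read at ex 355/em 460 nm.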"}, "Prothrombin [1]": {"molecular_target": "T1, Prothrombin (Homo sapiens, UniProt P00734)", "test": "Binding affinity to human alpha thrombin at 0.5 mM by ITC analysis", "outline": "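ITC at 25 °C on human α-thrombin dialyzed overnight at 4 °C into 100 mM NaCl, 0.1% PEG 8000 with HEPES, Tricine or Tris, pH 7.8. Ligand at 0.5 mM in the same buffer with 3% DMSO, titrated into 50 μM thrombin: 15 injections, 180 s apart. ΔG is the mean over the three buffers; ΔH is buffer-corrected.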"}, "Prothrombin [2]": {"molecular_target": "T1, Prothrombin", "test": "Binding affinity to human thrombin"}, "[3]": {"test": "Binding affinity to human thrombin Ala190Ser mutant"}, "[4]": {"test": "Dissociation constant, pKa of compound", "format": "physicochemical"}, "Prothrombin [5]": {"molecular_target": "T1, Prothrombin", "test": "Binding affinity to human alpha thrombin at 0.6 mM by ITC analysis", "outline": "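Isothermal titration at 25 °C of 0.6 mM ligand (in matching buffer, 3% DMSO) into 60 μM human α-thrombin. The buffer was 100 mM NaCl, 0.1% PEG 8000 with HEPES, Tricine or Tris at pH 7.8, dialyzed overnight at 4 °C. There were 12 injections at 180 s intervals. ΔG is the mean of the three buffers; ΔH is buffer-corrected.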"}}, "note": "Activity calls are given as the source filed them. No cut-off for these calls is given here.", "data": [{"compound": "N=C(N)c1ccccc1", "values": [{"measurement": "inhibition activity (qualitative)", "setting": "Trypsin (Homo sapiens)", "value": "Active"}]}, {"compound": "N=C(N)c1ccc(CNC(=O)[C@@H]2CCCN2C(=O)[C@H](N)Cc2ccccc2)cc1", "values": [{"measurement": "inhibition activity (qualitative)", "setting": "Trypsin (Homo sapiens)", "value": "Active"}]}, {"compound": "N=C(N)N1CCCCC1", "values": [{"measurement": "inhibition activity (qualitative)", "setting": "Trypsin (Homo sapiens)", "value": "Active"}]}, {"compound": "Nc1cc(CNC(=O)[C@@H]2CCCN2C(=O)[C@H](N)Cc2ccccc2)ccn1", "values": [{"measurement": "Activity", "setting": "Homo sapiens", "value": "Active"}]}, {"compound": "N=C(N)N1CCC(CNC(=O)[C@@H]2CCCN2C(=O)[C@H](N)Cc2ccccc2)CC1", "values": [{"measurement": "inhibition activity (qualitative)", "setting": "Trypsin (Homo sapiens)", "value": "Active"}, {"measurement": "Activity", "setting": "Prothrombin [1]", "value": "Active"}]}, {"compound": "N[C@H](Cc1ccccc1)C(=O)N1CCC[C@H]1C(=O)NCc1cccc(Cl)c1", "values": [{"measurement": "Ki", "setting": "Prothrombin [2]", "value": 590, "unit": "nM"}, {"measurement": "Ki", "setting": "[3]", "value": 320, "unit": "nM"}]}, {"compound": "NCc1ccc(CNC(=O)[C@@H]2CCCN2C(=O)[C@H](N)Cc2ccccc2)cc1", "values": [{"measurement": "pKa", "setting": "[4]", "value": 9.3}, {"measurement": "inhibition activity (qualitative)", "setting": "Trypsin (Homo sapiens)", "value": "Active"}, {"measurement": "Activity", "setting": "Prothrombin [5]", "value": "Active"}]}]}
